Results published in ChEMBL document CHEMBL1155457, “Discovery of the dual orexin receptor antagonist [(7R)-4-(5-chloro-1,3-benzoxazol-2-yl)-7-methyl-1,4-diazepan-1-yl][5-methyl-2-(2H-1,2,3-triazol-2-yl)phenyl]methanone (MK-4305) for the treatment of insomnia” (J Med Chem, 2010).
The source made the active and inactive calls. No cut-off for these calls is given here.

Tests used:
[1] = tested on: Liver microsomes; test: Idiosyncratic toxicity in human liver microsomes assessed GSH-derived reactive electrophilic adduct formation at 10 uM after 60 mins by UPLC/HRMS analysis relative to labetalol; parameters: species or system Microsome; settings: 1 h
Summary of the method: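 Pooled human liver microsomes (1 mg/mL protein) were incubated 60 min at 37 °C in 100 mM potassium phosphate pH 7.4. The mix held 10 μM compound, 1 mM MgCl2, 1 mM EDTA, 5 mM GSH and 1 mM NADPH. After quenching, GSH adducts were detected by UPLC/HRMS. Summed adduct peak areas were divided by the labetalol internal-standard area.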

[2] = target: T1, Orexin/Hypocretin receptor type 1 (Homo sapiens, UniProt O43613); test: Displacement of [3H](S)-N-(biphenyl-2-yl)-1-(2-(1-methyl-1H-benzo[d]imidazol-2-ylthio)acetyl)pyrrolidine-2-carboxamide from human OX1R expressed in CHO cells after 3 hrs by scintillation counting; type: cell-based
T1 sequence (O43613 whole entry): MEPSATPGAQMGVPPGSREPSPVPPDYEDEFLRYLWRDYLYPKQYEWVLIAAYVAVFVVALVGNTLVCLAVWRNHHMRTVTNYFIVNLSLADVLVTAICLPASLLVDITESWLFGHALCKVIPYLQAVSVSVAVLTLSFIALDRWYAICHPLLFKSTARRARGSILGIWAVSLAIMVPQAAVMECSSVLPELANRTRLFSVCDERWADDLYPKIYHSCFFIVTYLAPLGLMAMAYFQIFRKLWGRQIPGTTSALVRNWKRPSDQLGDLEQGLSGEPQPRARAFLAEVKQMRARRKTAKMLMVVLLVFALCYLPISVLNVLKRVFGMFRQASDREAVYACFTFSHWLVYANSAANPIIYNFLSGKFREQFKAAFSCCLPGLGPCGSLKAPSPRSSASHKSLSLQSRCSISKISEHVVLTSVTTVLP

[3] = target: T1, Orexin/Hypocretin receptor type 1; test: Displacement of [3H]N-cyclobutyl-5-methyl-N-(2-(1-methyl-1H-benzo[d]imidazol-2-ylthio)ethyl)-2-(2H-1,2,3-triazol-2-yl)benzamide from human OX1R expressed in CHO cells after 20 hrs by scintillation counting; type: cell-based
[4] = target: T2, Orexin receptor type 2 (Homo sapiens, UniProt O43614); test: Displacement of [3H](S)-N-(2-(1H-pyrrol-1-yl)phenyl)-1-(2-(1-methyl-1H-benzo[d]imidazol-2-ylthio)acetyl)pyrrolidine-2-carboxamide from human OX2R expressed in CHO cells after 3 hrs by scintillation counting; type: cell-based
T2 sequence (O43614 whole entry): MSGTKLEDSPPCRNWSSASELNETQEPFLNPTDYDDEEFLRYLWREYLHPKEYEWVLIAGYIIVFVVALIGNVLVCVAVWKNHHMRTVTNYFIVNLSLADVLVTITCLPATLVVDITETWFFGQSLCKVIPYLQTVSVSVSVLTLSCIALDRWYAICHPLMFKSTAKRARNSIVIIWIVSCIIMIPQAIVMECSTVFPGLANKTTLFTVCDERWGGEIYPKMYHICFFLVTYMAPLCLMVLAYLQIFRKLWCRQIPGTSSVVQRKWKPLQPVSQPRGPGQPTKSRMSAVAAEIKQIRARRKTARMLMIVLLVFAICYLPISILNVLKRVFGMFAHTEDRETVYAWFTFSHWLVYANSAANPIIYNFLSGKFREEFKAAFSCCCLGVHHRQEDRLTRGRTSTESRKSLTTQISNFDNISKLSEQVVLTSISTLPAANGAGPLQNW

[5] = target: T1, Orexin/Hypocretin receptor type 1; test: Antagonist activity at human OX1R expressed in CHO cells assessed as inhibition of orexin-A-induced intracellular calcium mobilization after 5 mins by FLIPR assay; type: functional, cell-based
[6] = target: T2, Orexin receptor type 2; test: Antagonist activity at human OX2R expressed in CHO cells assessed as inhibition of orexin-A-induced intracellular calcium mobilization after 5 mins by FLIPR assay; type: functional, cell-based
[7] = Clearance in dog at 0.5 mg/kg, iv; type: ADME, organism-based, Canis lupus familiaris; parameters: dose 0.5 mg/kg, route intravenous; settings: in vivo
Summary of the method: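 Dogs received an IV dose with DMSO as vehicle (n = 3). Clearance was derived from plasma pharmacokinetics.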

[8] = Lipophilicity, log P of the compound; type: physicochemical; settings: octanol/water
[9] = tested on: Rattus norvegicus; test: Antiinsomnic activity in Sprague-Dawley rat assessed as decrease in active wake duration at 10 mg/kg/day, po […]; type: functional, organism-based
Summary of the method: (§1)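 Rats carried telemetry implants recording ECoG/EMG (sampled at 500 Hz) and had recovered at least 2 weeks after surgery. They were on a 12:12 light cycle with lights off at 04:00. After 2 days of vehicle habituation, four rats were dosed by oral gavage in 20% aqueous TPGS at 09:00, 5 h into the active phase. The design was a one-week crossover against vehicle. Recording ran 23 h; stages were auto-scored in 30-min bins, averaged over 7 days and compared by mixed-model ANOVA at each time point.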

[10] = tested on: Rattus norvegicus; test: Antiinsomnic activity in Sprague-Dawley rat assessed as increase in rapid-eye movement at 10 mg/kg/day, po measured with 3 to 4 hrs post last dose; type: functional, organism-based; summary of the method: as §1
[11] = tested on: Rattus norvegicus; test: Antiinsomnic activity in Sprague-Dawley rat assessed as increase in delta sleep duration at 10 mg/kg/day, po measured with 3 to 4 hrs post last dose; type: functional, organism-based; summary of the method: as §1
[12] = tested on: Rattus norvegicus; test: Antiinsomnic activity in Sprague-Dawley rat assessed as decrease in light sleep duration at 10 mg/kg/day, po measured with 3 to 4 hrs post last dose; type: functional, organism-based; summary of the method: as §1
[13] = Drug level in Sprague-Dawley rat plasma at 10 mg/kg/day, po after 1 hr; type: ADME, organism-based; parameters: route oral; settings: read-out: Drug uptake
[14] = Drug level in Sprague-Dawley rat CSF at 10 mg/kg/day, po after 1 hr; type: ADME, organism-based, Cerebrospinal fluid; parameters: route oral; settings: read-out: Drug uptake
[15] = Fraction unbound in rat plasma; type: ADME, cell-free
[16] = Oral bioavailability in dog at 3 mg/kg; type: ADME, organism-based, Canis lupus familiaris; settings: in vivo
[17] = Oral bioavailability in rat at 10 mg/kg; type: ADME, organism-based; settings: in vivo
[18] = Clearance in rat at 10 mg/kg, iv; type: ADME, organism-based; parameters: dose 10 mg/kg, route intravenous; settings: in vivo

Ki [2]	Ki [3]	Ki [4]	IC50 [5]	IC50 [6]	clearance [7]	logP [8]	concentration at 1 h [13]	concentration at 1 h [14]	fraction unbound [15]	bioavailability [16]	bioavailability [17]	clearance [18]	Compound	Ratio [1]	Activity [9]	Activity [10]	Activity [11]	Activity [12]
0.78 nM	0.78 nM	0.28 nM	24 nM	28 nM	9.2 mL/min/kg	–	–	–	–	–	–	–	C[C@@H]1CCN(c2ncc3c(n2)CCCC3)CCN1C(=O)c1ccccc1-n1nccn1	0.7	–	–	–	–
–	–	–	–	–	5.2 mL/min/kg	3	20 nM	1000 nM	0.03	37%	47%	33 mL/min/kg	Cc1ccc(-n2nccn2)c(C(=O)N2CCN(c3ncc4cc(F)ccc4n3)CC[C@H]2C)c1	–	Active	Active	Active	Active
